≈ marks a conversion by molar mass, not a printed value.
Key:
Assay type in all cases: functional
Pseudomonas aeruginosa [1] = assay: Antimicrobial activity against Pseudomonas aeruginosa isolate 15 obtained from cystic fibrosis patients after 16 to 20 hrs by broth microdilution method
Summary of the method: (§1)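 CLSI broth microdilution: 2-fold serial antibiotic dilutions in Mueller-Hinton broth, inoculated with about 10^4 cells per 100 μl from starter cultures grown to OD600 0.5. MIC is the lowest concentration preventing growth after 16-20 h at 37°C. Triplicate.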

Pseudomonas aeruginosa [2] = assay: Antimicrobial activity against Pseudomonas aeruginosa isolate 4 obtained from cystic fibrosis patients after 16 to 20 hrs by broth microdilution method
Summary of the method: (§2)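 CLSI broth microdilution in Mueller-Hinton broth, serial 2-fold antibiotic dilutions. Inoculum about 10^4 cells per well, taken from starter cultures grown to OD600 0.5. MIC was the lowest antibiotic concentration preventing growth after 16 to 20 h at 37°C. Each MIC was determined in triplicate.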

Pseudomonas aeruginosa [3] = assay: Antimicrobial activity against Pseudomonas aeruginosa isolate 1 obtained from cystic fibrosis patients after 16 to 20 hrs by broth microdilution method in presence of 120 uM carbonyl cyanide m-chlorophenyl-hydrazone
Summary of the method: (§3)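 CLSI broth microdilution in Mueller-Hinton broth with CCCP added from a 10 mM DMSO stock to 120 μM final, alongside 2-fold serial antibiotic dilutions. Inoculum from starter cultures grown to OD600 0.5. MIC is the lowest concentration preventing growth after 16-20 h at 37°C. Triplicate.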

Pseudomonas aeruginosa [4] = assay: Antimicrobial activity against ampG, ampGh1 deficient Pseudomonas aeruginosa PAK after 16 to 20 hrs by broth microdilution method; summary of the method: as §2
Pseudomonas aeruginosa [5] = assay: Antimicrobial activity against ampG deficient Pseudomonas aeruginosa PAK after 16 to 20 hrs by broth microdilution method; summary of the method: as §2
Pseudomonas aeruginosa [6] = assay: Antimicrobial activity against ampG deficient Pseudomonas aeruginosa PAO1 harboring pZY0901 conferring resistance to gentamycin after 16 to 20 hrs by broth microdilution method in presence of 120 uM carbonyl cyanide m-chlorophenyl-hydrazone
Summary of the method: (§4)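 CLSI broth microdilution in Mueller-Hinton broth with serial antibiotic dilutions. CCCP was added from a 10 mM DMSO stock to 120 μM final, then the bacterial culture was added as inoculum (about 10^4 cells from OD600 0.5 starter cultures). MIC was the lowest concentration preventing growth after 16 to 20 h at 37°C, run in triplicate.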

Pseudomonas aeruginosa [7] = assay: Antimicrobial activity against Pseudomonas aeruginosa isolate 10 obtained from cystic fibrosis patients after 16 to 20 hrs by broth microdilution method in presence of 120 uM carbonyl cyanide m-chlorophenyl-hydrazone; summary of the method: as §3
Pseudomonas aeruginosa [8] = assay: Antimicrobial activity against Pseudomonas aeruginosa isolate 15 obtained from cystic fibrosis patients after 16 to 20 hrs by broth microdilution method in presence of 120 uM carbonyl cyanide m-chlorophenyl-hydrazone; summary of the method: as §3
Pseudomonas aeruginosa [9] = assay: Antimicrobial activity against Pseudomonas aeruginosa isolate 10 obtained from cystic fibrosis patients after 16 to 20 hrs by broth microdilution method; summary of the method: as §1
Pseudomonas aeruginosa [10] = assay: Antimicrobial activity against ampG deficient Pseudomonas aeruginosa PAO1 harboring pZY0901 conferring resistance to gentamycin after 16 to 20 hrs by broth microdilution method; summary of the method: as §2
Pseudomonas aeruginosa [11] = assay: Antimicrobial activity against Pseudomonas aeruginosa isolate 5 obtained from cystic fibrosis patients after 16 to 20 hrs by broth microdilution method in presence of 120 uM carbonyl cyanide m-chlorophenyl-hydrazone; summary of the method: as §4
Pseudomonas aeruginosa [12] = assay: Antimicrobial activity against ampD, ampDh2, ampDh3 and ampG deficient Pseudomonas aeruginosa PAO1 after 16 to 20 hrs by broth microdilution method in presence of 120 uM carbonyl cyanide m-chlorophenyl-hydrazone; summary of the method: as §4
Pseudomonas aeruginosa [13] = assay: Antimicrobial activity against ampG deficient Pseudomonas aeruginosa PAO1 harboring pUCP24 conferring resistance to gentamycin after 16 to 20 hrs by broth microdilution method; summary of the method: as §2
Pseudomonas aeruginosa [14] = assay: Antimicrobial activity against Pseudomonas aeruginosa isolate 14 obtained from cystic fibrosis patients after 16 to 20 hrs by broth microdilution method in presence of 120 uM carbonyl cyanide m-chlorophenyl-hydrazone; summary of the method: as §3
Escherichia coli = assay: Antimicrobial activity against tetracycline resistant Escherichia coli SNO301-1 harboring pEC1C carrying ampC, ampR from Enterobacter cloacae after 16 to 20 hrs by broth microdilution method
Summary of the method: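 CLSI broth microdilution: serial 2-fold β-lactam dilutions in Mueller-Hinton broth, inoculum about 10^4 cells from starter cultures at OD600 0.5; MIC read as lowest concentration preventing growth after 16 to 20 h at 37°C; triplicate determinations.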

Pseudomonas aeruginosa [15] = assay: Antimicrobial activity against Pseudomonas aeruginosa isolate 9 obtained from cystic fibrosis patients after 16 to 20 hrs by broth microdilution method; summary of the method: as §2
Pseudomonas aeruginosa [16] = assay: Antimicrobial activity against Pseudomonas aeruginosa isolate 3 obtained from cystic fibrosis patients after 16 to 20 hrs by broth microdilution method in presence of 120 uM carbonyl cyanide m-chlorophenyl-hydrazone; summary of the method: as §4
Pseudomonas aeruginosa [17] = assay: Antimicrobial activity against ampD, ampDh2, ampDh3 and ampG deficient Pseudomonas aeruginosa PAO1 harboring pZY0901 conferring resistance to gentamycin after 16 to 20 hrs by broth microdilution method; summary of the method: as §2
Pseudomonas aeruginosa [18] = assay: Antimicrobial activity against Pseudomonas aeruginosa PAO1 after 16 to 20 hrs by broth microdilution method; summary of the method: as §1
Pseudomonas aeruginosa [19] = assay: Antimicrobial activity against ampGh1 deficient Pseudomonas aeruginosa PAK after 16 to 20 hrs by broth microdilution method; summary of the method: as §2
Pseudomonas aeruginosa [20] = assay: Antimicrobial activity against ampD, […], ampDh2 deficient Pseudomonas aeruginosa PAO1 after 16 to 20 hrs by broth microdilution method; summary of the method: as §2
Pseudomonas aeruginosa [21] = assay: Antimicrobial activity against ampG deficient Pseudomonas aeruginosa PAO1 after 16 to 20 hrs by broth microdilution method; summary of the method: as §2
Pseudomonas aeruginosa [22] = assay: Antimicrobial activity against Pseudomonas aeruginosa PAO1 after 16 to 20 hrs by broth microdilution method in presence of 120 uM carbonyl cyanide m-chlorophenyl-hydrazone; summary of the method: as §3
Pseudomonas aeruginosa [23] = assay: Antimicrobial activity against ampD, ampDh2, ampDh3 and ampG deficient Pseudomonas aeruginosa PAO1 harboring pUCP24 conferring resistance to gentamycin after 16 to 20 hrs by broth microdilution method in presence of 120 uM carbonyl cyanide m-chlorophenyl-hydrazone; summary of the method: as §4
Pseudomonas aeruginosa [24] = assay: Antimicrobial activity against Pseudomonas aeruginosa isolate 3 obtained from cystic fibrosis patients after 16 to 20 hrs by broth microdilution method; summary of the method: as §2
Pseudomonas aeruginosa [25] = assay: Antimicrobial activity against Pseudomonas aeruginosa isolate 13 obtained from cystic fibrosis patients after 16 to 20 hrs by broth microdilution method in presence of 120 uM carbonyl cyanide m-chlorophenyl-hydrazone; summary of the method: as §3
Pseudomonas aeruginosa [26] = assay: Antimicrobial activity against ampG deficient Pseudomonas aeruginosa PAO1 harboring pUCP24 conferring resistance to gentamycin after 16 to 20 hrs by broth microdilution method in presence of 120 uM carbonyl cyanide m-chlorophenyl-hydrazone; summary of the method: as §4
Pseudomonas aeruginosa [27] = assay: Antimicrobial activity against ampD, ampDh2, ampDh3 deficient Pseudomonas aeruginosa PAO1 after 16 to 20 hrs by broth microdilution method in presence of 120 uM carbonyl cyanide m-chlorophenyl-hydrazone; summary of the method: as §4
Pseudomonas aeruginosa [28] = assay: Antimicrobial activity against Pseudomonas aeruginosa isolate 2 obtained from cystic fibrosis patients after 16 to 20 hrs by broth microdilution method in presence of 120 uM carbonyl cyanide m-chlorophenyl-hydrazone; summary of the method: as §4
Pseudomonas aeruginosa [29] = assay: Antimicrobial activity against Pseudomonas aeruginosa isolate 4 obtained from cystic fibrosis patients after 16 to 20 hrs by broth microdilution method in presence of 120 uM carbonyl cyanide m-chlorophenyl-hydrazone; summary of the method: as §4
Pseudomonas aeruginosa [30] = assay: Antimicrobial activity against Pseudomonas aeruginosa isolate 5 obtained from cystic fibrosis patients after 16 to 20 hrs by broth microdilution method; summary of the method: as §2
Pseudomonas aeruginosa [31] = assay: Antimicrobial activity against Pseudomonas aeruginosa isolate 7 obtained from cystic fibrosis patients after 16 to 20 hrs by broth microdilution method; summary of the method: as §2

Q: With `CC1(C)S[C@@H]2[C@H](NC(=O)[C@H](N)c3ccccc3)C(=O)N2[C@H]1C(=O)O` [AMPICILLIN] as the compound, how does the MIC (Pseudomonas aeruginosa [1]) read?
A: > 1020 µg/mL

Q: And the MIC (Pseudomonas aeruginosa [2])?
A: 512 µg/mL (≈ 1470 µM)

Q: And the MIC (Pseudomonas aeruginosa [3])?
A: 512 µg/mL

Q: What about the MIC (Pseudomonas aeruginosa [4]) of the same compound?
A: 32 µg/mL (≈ 91.6 µM)

Q: What about the MIC (Pseudomonas aeruginosa [5]) of the same compound?
A: 32 µg/mL (≈ 91.6 µM)

Q: And the MIC (Pseudomonas aeruginosa [6])?
A: 512 µg/mL

Q: And the MIC (Pseudomonas aeruginosa [7])?
A: 8 µg/mL

Q: What about the MIC (Pseudomonas aeruginosa [8]) of the same compound?
A: 8 µg/mL

Q: What about the MIC (Pseudomonas aeruginosa [9]) of the same compound?
A: > 1020 µg/mL

Q: And the MIC (Pseudomonas aeruginosa [10])?
A: 1020 µg/mL (≈ 2930 µM)

Q: What about the MIC (Pseudomonas aeruginosa [11]) of the same compound?
A: 512 µg/mL

Q: What about the MIC (Pseudomonas aeruginosa [12]) of the same compound?
A: 16 µg/mL

Q: What about the MIC (Pseudomonas aeruginosa [13]) of the same compound?
A: 32 µg/mL (≈ 91.6 µM)

Q: And the MIC (Pseudomonas aeruginosa [14])?
A: 8 µg/mL

Q: And the MIC (Escherichia coli)?
A: 16 µg/mL (≈ 45.8 µM)

Q: And the MIC (Pseudomonas aeruginosa [15])?
A: 512 µg/mL (≈ 1470 µM)

Q: What about the MIC (Pseudomonas aeruginosa [16]) of the same compound?
A: 64 µg/mL

Q: And the MIC (Pseudomonas aeruginosa [17])?
A: 1020 µg/mL (≈ 2930 µM)

Q: What about the MIC (Pseudomonas aeruginosa [18]) of the same compound?
A: 256 µg/mL (≈ 733 µM)

Q: And the MIC (Pseudomonas aeruginosa [19])?
A: 512 µg/mL (≈ 1470 µM)

Q: What about the MIC (Pseudomonas aeruginosa [20]) of the same compound?
A: 1020 µg/mL (≈ 2930 µM)

Q: And the MIC (Pseudomonas aeruginosa [21])?
A: 32 µg/mL (≈ 91.6 µM)

Q: What about the MIC (Pseudomonas aeruginosa [22]) of the same compound?
A: 128 µg/mL

Q: And the MIC (Pseudomonas aeruginosa [23])?
A: 16 µg/mL

Q: What about the MIC (Pseudomonas aeruginosa [24]) of the same compound?
A: 64 µg/mL (≈ 183 µM)

Q: And the MIC (Pseudomonas aeruginosa [25])?
A: 8 µg/mL

Q: And the MIC (Pseudomonas aeruginosa [26])?
A: 32 µg/mL

Q: And the MIC (Pseudomonas aeruginosa [27])?
A: 64 µg/mL

Q: And the MIC (Pseudomonas aeruginosa [28])?
A: 256 µg/mL

Q: And the MIC (Pseudomonas aeruginosa [29])?
A: 512 µg/mL

Q: And the MIC (Pseudomonas aeruginosa [30])?
A: 512 µg/mL (≈ 1470 µM)

Q: And the MIC (Pseudomonas aeruginosa [31])?
A: 256 µg/mL (≈ 733 µM)
